≈ marks a conversion by molar mass, not a printed value.
Tests used:
Assay type in all cases: functional
[1] = system: Escherichia coli; test: Antibacterial activity against Escherichia coli without AcrAB efflux system by agar dilution method
[2] = system: Staphylococcus aureus; test: Antibacterial activity against quinoline-susceptible methicillin-resistant Staphylococcus aureus by agar dilution method
Method in brief: (§1)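 Read-out is the minimum inhibitory concentration (MIC), found by a conventional agar dilution procedure.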

[3] = system: Pseudomonas aeruginosa; test: Antibacterial activity against Pseudomonas aeruginosa by agar dilution method
Method in brief: (§2)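 Read-out is the minimum inhibitory concentration (MIC), determined by a conventional agar dilution procedure against a panel of Gram-positive and Gram-negative bacteria.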

[4] = system: Staphylococcus aureus; test: Antibacterial activity against quinoline-resistant methicillin-resistant Staphylococcus aureus by agar dilution method; method in brief: as §1
[5] = system: Staphylococcus aureus; test: Antibacterial activity against quinoline-intermediate methicillin-resistant Staphylococcus aureus by agar dilution method; method in brief: as §1
[6] = system: Haemophilus influenzae; test: Antibacterial activity against Haemophilus influenzae by agar dilution method; method in brief: as §2
[7] = system: Moraxella catarrhalis; test: Antibacterial activity against Moraxella catarrhalis by agar dilution method; method in brief: as §2
[8] = system: Escherichia coli; test: Antibacterial activity against Escherichia coli with AcrAB efflux system by agar dilution method
[9] = system: Enterococcus faecalis; test: Antibacterial activity against Enterococcus faecalis by agar dilution method; method in brief: as §2
[10] = system: Streptococcus pneumoniae; test: Antibacterial activity against Streptococcus pneumoniae by agar dilution method; method in brief: as §2

SMILES | MIC [1] | MIC [2] | MIC [3] | MIC [4] | MIC [5] | MIC [6] | MIC [7] | MIC [8] | MIC [9] | MIC [10]
O=C(O)c1cn(C2CC2)c2c(F)c(N3CC(Sc4nc5ccccc5o4)C3)c(F)cc2c1=O | 8 µg/mL (≈ 17 µM) | 1 µg/mL (≈ 2.13 µM) | > 32 µg/mL | 32 µg/mL (≈ 68.2 µM) | 2 µg/mL (≈ 4.26 µM) | 0.5 µg/mL (≈ 1.07 µM) | 0.5 µg/mL (≈ 1.07 µM) | 8 µg/mL (≈ 17 µM) | 2 µg/mL (≈ 4.26 µM) | 2 µg/mL (≈ 4.26 µM)
CCOC(=O)c1ccc(NC2CN(c3c(F)cc4c(=O)c(C(=O)O)cn(C5CC5)c4c3F)C2)cc1 | 0.25 µg/mL (≈ 0.517 µM) | 0.031 µg/mL (≈ 0.0641 µM) | > 16 µg/mL | > 16 µg/mL | 1 µg/mL (≈ 2.07 µM) | ≤ 0.008 µg/mL | 0.125 µg/mL (≈ 0.259 µM) | 2 µg/mL (≈ 4.14 µM) | 2 µg/mL (≈ 4.14 µM) | 0.125 µg/mL (≈ 0.259 µM)
COc1c(N2CCNC(C)C2)c(F)cc2c(=O)c(C(=O)O)cn(C3CC3)c12 (stereo not given) [GATIFLOXACIN] | 0.063 µg/mL (≈ 0.168 µM) | 0.25 µg/mL (≈ 0.666 µM) | 1 µg/mL (≈ 2.66 µM) | > 128 µg/mL | 2 µg/mL (≈ 5.33 µM) | ≤ 0.008 µg/mL | 0.063 µg/mL (≈ 0.168 µM) | 0.063 µg/mL (≈ 0.168 µM) | 1 µg/mL (≈ 2.66 µM) | 0.5 µg/mL (≈ 1.33 µM)
Cc1ccc(NC2CN(c3c(F)cc4c(=O)c(C(=O)O)cn(C5CC5)c4c3F)C2)cc1 | 0.063 µg/mL (≈ 0.148 µM) | 0.031 µg/mL (≈ 0.0729 µM) | 16 µg/mL (≈ 37.6 µM) | 16 µg/mL (≈ 37.6 µM) | 0.5 µg/mL (≈ 1.18 µM) | ≤ 0.008 µg/mL | 0.031 µg/mL (≈ 0.0729 µM) | 0.5 µg/mL (≈ 1.18 µM) | 0.5 µg/mL (≈ 1.18 µM) | 0.5 µg/mL (≈ 1.18 µM)
Cn1cnnc1SC1CN(c2c(F)cc3c(=O)c(C(=O)O)cn(C4CC4)c3c2F)C1 | 0.25 µg/mL (≈ 0.577 µM) | 0.25 µg/mL (≈ 0.577 µM) | 8 µg/mL (≈ 18.5 µM) | > 16 µg/mL | 4 µg/mL (≈ 9.23 µM) | ≤ 0.008 µg/mL | 0.123 µg/mL (≈ 0.284 µM) | 1 µg/mL (≈ 2.31 µM) | 1 µg/mL (≈ 2.31 µM) | 2 µg/mL (≈ 4.61 µM)
Cn1nnnc1Sc1c(F)cc2c(=O)c(C(=O)O)cn(C3CC3)c2c1F | 1 µg/mL (≈ 2.64 µM) | 16 µg/mL (≈ 42.2 µM) | > 16 µg/mL | > 16 µg/mL | > 16 µg/mL | 0.125 µg/mL (≈ 0.33 µM) | 4 µg/mL (≈ 10.5 µM) | 16 µg/mL (≈ 42.2 µM) | > 16 µg/mL | > 16 µg/mL
O=C(O)c1cn(C2CC2)c2c(F)c(N3CC(Nc4ccccc4)C3)c(F)cc2c1=O | 0.031 µg/mL (≈ 0.0754 µM) | 0.016 µg/mL (≈ 0.0389 µM) | 4 µg/mL (≈ 9.72 µM) | 32 µg/mL (≈ 77.8 µM) | 0.5 µg/mL (≈ 1.22 µM) | ≤ 0.008 µg/mL | 0.016 µg/mL (≈ 0.0389 µM) | 0.25 µg/mL (≈ 0.608 µM) | 0.25 µg/mL (≈ 0.608 µM) | 0.25 µg/mL (≈ 0.608 µM)
O=C(O)c1cn(C2CC2)c2c(F)c(N3CC(N(Cc4ccccc4)Cc4ccccc4)C3)c(F)cc2c1=O | 64 µg/mL (≈ 124 µM) | > 64 µg/mL | > 64 µg/mL | > 64 µg/mL | > 64 µg/mL | 8 µg/mL (≈ 15.5 µM) | > 64 µg/mL | > 64 µg/mL | > 64 µg/mL | > 64 µg/mL
C[C@H]1COc2c(N3CCN(C)CC3)c(F)cc3c(=O)c(C(=O)O)cn1c23.C[C@H]1COc2c(N3CCN(C)CC3)c(F)cc3c(=O)c(C(=O)O)cn1c23.O [LEVOFLOXACIN] |  | 0.5 µg/mL | 0.5 µg/mL | > 128 µg/mL | 4 µg/mL | ≤ 0.008 µg/mL | 0.063 µg/mL |  | 2 µg/mL | 
Cc1ccc(SC2CN(c3c(F)cc4c(=O)c(C(=O)O)cn(C5CC5)c4c3F)C2)cc1 | 32 µg/mL (≈ 72.3 µM) | 2 µg/mL (≈ 4.52 µM) | > 32 µg/mL | > 32 µg/mL | 32 µg/mL (≈ 72.3 µM) | 0.25 µg/mL (≈ 0.565 µM) | 2 µg/mL (≈ 4.52 µM) | 32 µg/mL (≈ 72.3 µM) | 16 µg/mL (≈ 36.2 µM) | 32 µg/mL (≈ 72.3 µM)
O=C(O)c1cn(C2CC2)c2c(F)c(N3CC(Sc4ncccn4)C3)c(F)cc2c1=O | 1 µg/mL (≈ 2.32 µM) | 0.063 µg/mL (≈ 0.146 µM) | 8 µg/mL (≈ 18.6 µM) | 32 µg/mL (≈ 74.3 µM) | 1 µg/mL (≈ 2.32 µM) | ≤ 0.008 µg/mL | 0.063 µg/mL (≈ 0.146 µM) | 1 µg/mL (≈ 2.32 µM) | 0.25 µg/mL (≈ 0.581 µM) | 1 µg/mL (≈ 2.32 µM)
Cn1nnnc1SC1CN(c2c(F)cc3c(=O)c(C(=O)O)cn(C4CC4)c3c2F)C1 | 0.125 µg/mL (≈ 0.288 µM) | 0.125 µg/mL (≈ 0.288 µM) | 8 µg/mL (≈ 18.4 µM) | > 32 µg/mL | 2 µg/mL (≈ 4.6 µM) | < 0.008 µg/mL | 0.063 µg/mL (≈ 0.145 µM) | 1 µg/mL (≈ 2.3 µM) | 1 µg/mL (≈ 2.3 µM) | 2 µg/mL (≈ 4.6 µM)
O=C(O)c1cn(C2CC2)c2cc(N3CCNCC3)c(F)cc2c1=O [CIPROFLOXACIN] | ≤ 0.008 µg/mL | 1 µg/mL (≈ 3.02 µM) |  | > 64 µg/mL |  | ≤ 0.008 µg/mL | 0.063 µg/mL (≈ 0.19 µM) | ≤ 0.008 µg/mL | 2 µg/mL (≈ 6.04 µM) | 4 µg/mL (≈ 12.1 µM)
O=C(O)c1cn(C2CC2)c2c(F)c(N3CC(Sc4nc5ccccc5s4)C3)c(F)cc2c1=O | 8 µg/mL (≈ 16.5 µM) | 1 µg/mL (≈ 2.06 µM) | > 32 µg/mL | 32 µg/mL (≈ 65.9 µM) | 4 µg/mL (≈ 8.24 µM) | 0.5 µg/mL (≈ 1.03 µM) | 0.5 µg/mL (≈ 1.03 µM) | 8 µg/mL (≈ 16.5 µM) | 4 µg/mL (≈ 8.24 µM) | 4 µg/mL (≈ 8.24 µM)
O=C(O)c1cn(C2CC2)c2c(F)c(N3CC(Nc4ccc(Cl)cc4)C3)c(F)cc2c1=O | 0.125 µg/mL (≈ 0.28 µM) | 0.063 µg/mL (≈ 0.141 µM) | > 16 µg/mL | 16 µg/mL (≈ 35.9 µM) | 1 µg/mL (≈ 2.24 µM) | ≤ 0.008 µg/mL | 0.063 µg/mL (≈ 0.141 µM) | 1 µg/mL (≈ 2.24 µM) | 1 µg/mL (≈ 2.24 µM) | 0.5 µg/mL (≈ 1.12 µM)
COc1ccc(NC2CN(c3c(F)cc4c(=O)c(C(=O)O)cn(C5CC5)c4c3F)C2)cc1 | 0.031 µg/mL (≈ 0.0702 µM) | 0.031 µg/mL (≈ 0.0702 µM) | 4 µg/mL (≈ 9.06 µM) | 16 µg/mL (≈ 36.2 µM) | 0.25 µg/mL (≈ 0.566 µM) | ≤ 0.008 µg/mL | 0.031 µg/mL (≈ 0.0702 µM) | 0.25 µg/mL (≈ 0.566 µM) | 0.25 µg/mL (≈ 0.566 µM) | 0.063 µg/mL (≈ 0.143 µM)

— ChEMBL document CHEMBL1146325, “Synthesis and antibacterial activities of new quinolone derivatives utilizing 1-azabicyclo[1.1.0]butane” (2007)
